NadD block: inhibitors of Staphylococcus aureus NadD. purified NadD enzyme, colorimetric absorbance read-out. inhibition, % at 20 µM. hit rate 0.78% among 360,000; in the data active = inhibition above about 26%
bovine MsrA act: bovine methionine sulfoxide reductase A activation. purified bovine MsrA, absorbance read-out. activation, % at 10.6 µM. hit rate 0.3% among 360,000; in the data active = activation above about 7.5%
NR2E3 ag-1: agonists of human NR2E3 nuclear receptor; inhibition of corepressor binding, % at 3.98 µM; hit rate 0.35% among 360,000; CHO-S Gal4-NCOR/VP16-NR2E3 two-hybrid, luciferase; Q9Y5X4;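 active = inhibition above the mean of all tested compounds plus 3 SD, cut at about 70% in these data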;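 note: higher means lower luciferase signal from less NR2E3 corepressor binding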
Target sequence (Q9Y5X4 whole entry, looked up, the tested form may be a part): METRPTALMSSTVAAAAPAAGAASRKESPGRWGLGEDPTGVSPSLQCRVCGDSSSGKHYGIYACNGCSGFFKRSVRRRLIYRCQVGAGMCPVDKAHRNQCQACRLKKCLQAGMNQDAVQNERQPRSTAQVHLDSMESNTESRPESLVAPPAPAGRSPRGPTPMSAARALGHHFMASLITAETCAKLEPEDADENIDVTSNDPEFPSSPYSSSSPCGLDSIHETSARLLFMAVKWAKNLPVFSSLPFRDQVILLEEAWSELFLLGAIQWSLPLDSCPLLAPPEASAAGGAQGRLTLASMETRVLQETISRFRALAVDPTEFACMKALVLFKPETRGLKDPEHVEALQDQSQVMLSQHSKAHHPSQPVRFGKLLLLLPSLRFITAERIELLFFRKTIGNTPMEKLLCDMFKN
NR2E3 ag-2: agonists of human nuclear receptor NR2E3. hit rate 0.12% among 320,000. GST-NR2E3/biotin-RetCOR TR-FRET, 1536-well. Q9Y5X4. inhibition of corepressor binding, % at 4.78 µM;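 active = percent inhibition above the cutoff of mean plus 3 SD of all tested compounds, set per screening campaign, cut at about 20% in these data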
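System: GST-tagged NR2E3 plus biotinylated RetCOR corepressor; Buffer or medium: pH 7.5 Tris-based buffer; Probe or stimulus: RetCOR corepressor, biotinylated, 7 nM; Doses: compound at 4.8 µM, single dose; Schedule: 5 h incubation at 4 °C; Technique: time-resolved FRET; Evaluation: percent inhibition of TR-FRET ratio; Replication: one well per compound, singlicate testing.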
GalR3 antagonist: blocks the human galanin receptor 3; inhibition, % at 3 µM; HEK293 GalR3-CNG cAMP membrane potential fluorescence; galR3 body fused to GalR1 C-terminus; AID 651719; O60755; hit rate 0.44% among 360,000;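 active = inhibition above the screen-wide average plus 3 SD, cut at about 13% in these data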;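 note: forskolin and galanin both at EC90 stimulate the cells; cAMP rise reported by CNG channel membrane potential dye signal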
Target sequence (O60755 1-299 limits assumed): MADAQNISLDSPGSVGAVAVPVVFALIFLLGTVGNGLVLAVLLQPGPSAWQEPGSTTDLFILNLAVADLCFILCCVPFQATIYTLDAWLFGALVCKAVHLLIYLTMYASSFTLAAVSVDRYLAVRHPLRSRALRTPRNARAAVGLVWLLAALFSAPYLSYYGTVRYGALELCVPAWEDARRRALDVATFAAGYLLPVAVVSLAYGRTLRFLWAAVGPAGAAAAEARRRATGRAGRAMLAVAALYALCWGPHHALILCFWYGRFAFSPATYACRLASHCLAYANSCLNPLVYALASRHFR
MsrA inh: bovine MsrA inhibition; purified bovine MsrA, absorbance read-out; inhibition, % at 15.5 µM; hit rate 0.75% among 360,000; AID 651718; in the data active = inhibition above about 4.5%
GalR3 antag conf: confirmation of human galanin receptor 3 antagonists; HEK293 GalR3 CNG cAMP biosensor, membrane potential fluorescence; galR3 fused to GalR1 carboxy tail; challenged with forskolin and galanin at EC90; shares compounds with GalR3 antagonist; AID 652245; hit rate 59% among 1,600; inhibition, % at 3 µM;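 active = inhibition above the primary screen's cutoff, the mean inhibition of all screened compounds plus 3 SD, cut at about 13% in these data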
CNG parental: parental cell agonism counter-screen for GalR3 antagonists. HEK293-CNG parental cells, cAMP membrane potential fluorescence; normalised: DMSO wells 0%, forskolin wells 100%. activation, % at 3 µM. hit rate 10% among 1,600. AID 652268. shares compounds with GalR3 antagonist; in the data active = activation above about 1.3%
Large screens that a line does not name were inactive (follow-up assays come after a bar, where shown). In the library only some 2.5% were active in any assay of this set; here they are far more common.

CCCc1ccc(Oc2cc(C)nc(N3CCOCC3)n2)cc1	GalR3 antagonist 15 | GalR3 antag conf inactive | CNG parental inactive
Cc1cc(C#N)c(C)c(SCc2[nH]nc3c2C(c2ccccc2)C(C#N)=C(N)O3)n1 (stereo not given)	GalR3 antagonist 26.5 | GalR3 antag conf inactive | CNG parental inactive
C[C@H](NCCc1ccc(O)cc1)[C@H](O)c1ccc(O)cc1	GalR3 antagonist 39 | GalR3 antag conf 62 | CNG parental inactive
COc1cc(/C=N/NC(N)=O)c(Br)cc1OCC(=O)Nc1ccccc1C	none
Cn1cnc2c(N3CCCCC3)nccc21	none
O=C(O)CCCn1cc(NC(=O)c2c(F)cccc2F)cn1	GalR3 antagonist 15.4 | GalR3 antag conf inactive | CNG parental inactive
CCc1ccc(NC(=O)c2n[nH]c(=O)c3ccccc23)cc1	GalR3 antagonist 15 | GalR3 antag conf inactive | CNG parental inactive
COc1cc(/C=N/NC(=O)c2ccoc2C)cc(OC)c1OC	none
COc1ccc(C(=O)Nc2sc3c(c2C#N)CCN(C(C)=O)C3)cc1	none
CCCC(C)NC(=O)CN1C(=O)NC2(CCc3ccccc32)C1=O (stereo not given)	none
CN(CCO)CCOCCOc1cccc2ccccc12	none
O=C(NC(=S)NC(=O)c1ccccc1F)c1ccccc1F	GalR3 antagonist 17.7 | GalR3 antag conf inactive | CNG parental inactive
CCCc1ccc(O)c(N=Cc2cc(Br)cc(OCC)c2O)c1	GalR3 antagonist 16 | GalR3 antag conf inactive | CNG parental inactive
CC1N(C)c2cc(NC(=O)c3cccs3)c(P(=O)(Nc3ccc([N+](=O)[O-])cc3)N3CCOCC3)cc2C1(C)C (stereo not given)	none
O=C(NCCOc1ccccc1)c1n[nH]c(=O)c2ccccc12	GalR3 antagonist 20 | GalR3 antag conf inactive | CNG parental inactive
CCOc1cc(/C=N/NC(N)=O)cc(Br)c1OCC(=O)Nc1ccccc1C	GalR3 antagonist 68.8 | GalR3 antag conf 39.7 | CNG parental inactive
COc1ccc(N/C(N)=N/c2nc(CSc3ccc(Cl)cc3)cc(=O)[nH]2)cc1	none
CN(C)CCN(C(=O)c1ccc2ccccc2c1)c1nc2ccc(F)cc2s1	none (no result: GalR3 antagonist, MsrA inh)
O=C(COc1cc(Cl)c(Cl)cc1Cl)Nc1ccncc1	GalR3 antagonist 13.0 | GalR3 antag conf inactive | CNG parental inactive
N=C1/C(=C\c2ccc(-c3cc(Cl)cc(Cl)c3)o2)C(=O)N=C2SC=C(c3ccccc3)N12	GalR3 antagonist 12.9 | GalR3 antag conf inactive | CNG parental inactive
CCN1CCN(CC(=O)Nc2sc3c(c2C#N)CCC(C)C3)CC1 (stereo not given)	none
Cc1ccc(-c2nnn3c2nc(NCCc2ccc(S(N)(=O)=O)cc2)c2ccccc23)cc1	none
CC1CCCc2sc3nc(N4CCN(CCO)CC4)n4ncnc4c3c21 (stereo not given)	GalR3 antagonist 22.4 | GalR3 antag conf 42.6 | CNG parental 1.9
C/C(=N/N=C1/NC(=O)CC(C(=O)O)S1)c1ccccc1 (stereo not given)	none
CCC(C)c1ccc2oc(-c3ccc(NC(=O)c4ncn[nH]4)cc3)nc2c1 (stereo not given)	none
O=C1C(CN2CCCC2)CCCC1CN1CCCC1 (stereo not given)	GalR3 antagonist 15.1 (no result: NR2E3 ag-2) | GalR3 antag conf inactive | CNG parental inactive
COc1ccccc1NS(=O)(=O)c1cc(C(=O)NC2CCN(Cc3ccccc3)CC2)ccc1C	GalR3 antagonist 90.0 (no result: NadD block, bovine MsrA act, NR2E3 ag-1, NR2E3 ag-2) | GalR3 antag conf 103.3 | CNG parental inactive
CCN(CC)S(=O)(=O)c1cccc(NC(=O)COC(=O)c2n[nH]c(=O)c3ccccc23)c1	GalR3 antagonist 15 | GalR3 antag conf 51 | CNG parental inactive
CC(=O)c1ccc(S(=O)(=O)N2CCN(C(C)=O)CC2)cc1	GalR3 antagonist 16.4 | GalR3 antag conf inactive | CNG parental inactive
Cc1ccc(N(CC(=O)NCc2ccco2)C(=O)CCC(=O)Nc2nccs2)cc1	GalR3 antagonist 14.3 | GalR3 antag conf inactive | CNG parental inactive
Cc1ccc(C)c(NC(=O)CN(C)C(=O)[C@@H](NC(N)=O)C(C)C)c1	none
Cc1oc(C(=O)O)cc1COc1cccc2ccccc12	none
CCc1ccccc1NC(=O)CNC(=O)c1cccc(S(=O)(=O)N2CCN(Cc3ccccc3)CC2)c1	none
O=C(CSc1nc(=O)n(Cc2ccccn2)c2c1CCC2)Nc1ccc(F)cc1F	none
CCOC(=O)C1=C(COC(=O)C2(C)CC2(Cl)Cl)NC(=O)NC1c1ccc(OC)cc1 (stereo not given)	none
Cn1c(C(=O)NN)cc2cc(Oc3ccccc3)ccc21	GalR3 antagonist 60 | GalR3 antag conf 44 | CNG parental inactive
O=C(NN=Cc1c(F)c(F)c(F)c(F)c1F)c1ccc(NS(=O)(=O)c2cccs2)cc1	none (no result: NR2E3 ag-2)
O=S(=O)(Nc1nc2ccccc2nc1NCC1CCCO1)c1cc(Cl)ccc1Cl (stereo not given)	GalR3 antagonist 15.2 | GalR3 antag conf inactive | CNG parental inactive
O=[N+]([O-])c1c(Nc2ccc(O)cc2)cc(Cl)c2nonc12	GalR3 antagonist 57.8 | GalR3 antag conf 51.1 | CNG parental inactive
O=C(O)CCCn1cc(NC(=O)COc2ccccc2[N+](=O)[O-])cn1	none
CCC1CCc2sc(C(=O)N(C)CC(=O)Nc3ccc(OC)cc3)cc2C1 (stereo not given)	none
CC1(C)CC(=O)C2=C(C1)NC1=C(C(=O)c3ccccc31)C2c1ccc(O)cc1 (stereo not given)	GalR3 antagonist 34 | GalR3 antag conf 60 | CNG parental inactive
CCCn1nc(C(=O)NNC(=O)CCCOc2ccc(C)cc2)c2ccccc2c1=O	GalR3 antagonist 85.5 | GalR3 antag conf 90.3 | CNG parental inactive
Cc1ccc(C(=O)NC(=S)NCC2CCCO2)cc1Br (stereo not given)	none
CC(C)[C@H](NC(N)=O)C(=O)NCCc1ccc(Cl)cc1	none
CN(C)C1=NC[C@H](Cc2ccccc2)N1CCc1cccc(F)c1	none
CCc1cc2cc(C(=O)Nc3ccccc3F)sc2s1	none
CCOc1ccc(NC(=O)c2ccc(OC)cc2)cc1	none
O=C(CCCc1ccccc1)NCCCc1ccccc1	none
COc1ccc2c(c1)OC(=O)CC2c1cc(OC)c(OC)c(OC)c1 (stereo not given)	GalR3 antagonist 13 (no result: NR2E3 ag-2) | GalR3 antag conf inactive | CNG parental inactive
CCC1(c2ccccc2)NC(=O)N(Cc2cccc([N+](=O)[O-])c2)C1=O (stereo not given)	none

Bioassay records (PubChem)
